Data: publication PMC2857554 (Nature chemical biology, 2010)

How the values were obtained:
U2OS cells [1] = test: Intracellular Aurora B kinase activity, immunoblot; assay type: cell-based; conditions: taxol and MG132, mitotic shake-off
[2] = tested on: UTRM10 cells expressing LAP-Mps1 M602Q; test: pHistone H3 immunoblot in cells expressing inhibitor-resistant Mps1; assay type: cell-based; conditions: thymidine/taxol arrest; VX-680 2 µM
Mps1 = conditions: cited from earlier work
mammalian cells = conditions: cited from earlier work
[3] = tested on: PtK2 cells stably expressing HsMad2-EYFP; test: Mad2 kinetochore establishment assay; assay type: cell-based, Potorous tridactylus; conditions: 10 µM, NEB to NER
HCT116 cells [4] = test: Colony outgrowth assay; assay type: cell-based; conditions: 5–10 µM, 10 days
HCT116 cells [5] = test: Proliferation assay; assay type: cell-based
HCT116 cells [6] = test: PARP cleavage immunoblot; assay type: cell-based
Method in brief: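 HCT116 cells in McCoy's 5A with 10% FBS were treated with test compound at a series of concentrations. Lysates were collected at 24, 48 and 72 h and immunoblotted for PARP cleavage.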

MCF10A cells = test: PARP cleavage immunoblot; assay type: cell-based; conditions: 25 µM
Aurora B = Aurora B (Homo sapiens, UniProt Q96GD4); test: Lanthascreen in vitro assay on Aurora B; assay type: binding; conditions: in vitro assays
Chain of Aurora B (Q96GD4 whole entry): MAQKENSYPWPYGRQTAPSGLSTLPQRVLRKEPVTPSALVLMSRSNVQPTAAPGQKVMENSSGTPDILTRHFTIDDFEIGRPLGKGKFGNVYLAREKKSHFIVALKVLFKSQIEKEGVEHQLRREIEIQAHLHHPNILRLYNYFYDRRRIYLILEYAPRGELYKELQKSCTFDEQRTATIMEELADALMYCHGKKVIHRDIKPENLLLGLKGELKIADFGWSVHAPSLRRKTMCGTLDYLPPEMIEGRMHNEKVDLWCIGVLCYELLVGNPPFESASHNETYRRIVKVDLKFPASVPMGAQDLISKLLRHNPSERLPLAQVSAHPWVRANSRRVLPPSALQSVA

[7] = tested on: U2OS cells with Plk4 overexpression; test: Proliferation assay of PLK4-overexpressing U2OS cells; assay type: cell-based; conditions: 48, 72, 96 hours
[8] = tested on: Hela S3 cells expressing histone H2B-GFP; test: Mitotic escape, time-lapse, nocodazole arrest; assay type: cell-based; conditions: nocodazole-arrested cells
Method in brief: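 Hela S3 cells expressing H2B-GFP were treated with nocodazole with or without test compound. They were imaged in a heated chamber (37°C, 5% CO2), with DIC and GFP frames every 5 min across 5 z-planes. Mitotic exit was scored by nuclear envelope reassembly, counting 150 cells per population.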

U2OS cells [9] = test: Mitotic escape assay; assay type: cell-based
hTERT-RPE1 cells = test: PARP cleavage immunoblot; assay type: cell-based; conditions: 25 µM
Hela S3 or U2OS cells = test: Centrosome duplication in cycling cells; assay type: cell-based; conditions: 10 µM, 1 or 2 cell doublings
Method in brief: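 Hela S3 and U2OS cells on 12-mm coverslips were synchronized, then cycled in test compound or DMSO for one or two cell cycles. Mitotic spindles were stained for centrin, α-tubulin and DNA. The percentage of mitotic cells with fewer than 4 centrin dots was scored, counting 135–300 cells per arm. Results are mean ± SD from three independent experiments.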

[10] = tested on: U2OS H2B–GFP cells with Plk4 overexpression; test: Time-lapse of mitosis in cells with extra centrosomes; assay type: cell-based; conditions: extra centrosome containing cells
Method in brief: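 U2OS H2B–GFP cells with doxycycline-inducible Plk4 were blocked in thymidine for 18 h, then released into doxycycline (2 µg·ml−1) for 10 h. A second 18 h thymidine block followed, then release into medium for 6 h. Cells were treated with 5 µM test compound and imaged by time-lapse at 37°C, 5% CO2.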

UTRM10 cells = test: Centriole overduplication under hydroxyurea; assay type: cell-based; conditions: 10 or 25 µM with hydroxyurea, 48 hours
Method in brief: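 UTRM10 cells co-treated for 48 h with hydroxyurea (4 mM) plus test compound (10 or 25 µM) or DMSO vehicle. Centrioles were scored by centrin immunostaining, with about 433–485 cells counted per condition. Results are mean ± SD of three independent experiments.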

| Structure (SMILES) | hyperphosphorylation status of Mps1 (mobility shift) (U2OS cells [1]) | phosphorylation of Aurora B at Thr232 (U2OS cells [1]) | mitotic escape despite LAP-Mps1 M602Q [2] | inhibition of Mps1 kinase activity in S. cerevisiae (Mps1) | effectiveness in mammalian cells (mammalian cells) | less time spent in mitosis versus DMSO [3] | cell viability and clonal survival (HCT116 cells [4]) | cytotoxic concentrations (HCT116 cells [5]) | onset of PARP cleavage (apoptosis) (HCT116 cells [6]) | apoptosis-associated PARP cleavage (MCF10A cells) | activity against Aurora B in vitro (Aurora B) | additional cytotoxicity versus parental U2OS [7] | time within which the majority of cells escape mitosis [8] | 4c pHistone H3 negative cells, flow cytometry (U2OS cells [9]; nocodazole-arrested cells) | cyclin B protein levels (U2OS cells [9]; thymidine/nocodazole arrest, 4 hrs inhibitor, reversed by MG132) | apoptosis-associated PARP cleavage (hTERT-RPE1 cells) | mitotic cells containing less than 4 centrioles, versus vehicle (Hela S3 or U2OS cells) | decrease in time spent in mitosis [10] | effect on centriole overduplication (UTRM10 cells) |
| --- | --- | --- | --- | --- | --- | --- | --- | --- | --- | --- | --- | --- | --- | --- | --- | --- | --- | --- | --- |
| Cc1cc(Nc2cc(N3CCN(C)CC3)nc(Sc3ccc(NC(=O)C4CC4)cc3)n2)n[nH]1 [VX-680] | did not adversely affect | inhibited | still capable of executing an efficient mitotic escape |  |  |  |  |  |  |  |  |  |  |  |  |  |  |  |  |
| O=c1[nH]c2ccc(Br)cc2o1 [cincreasin] |  |  |  | effective | ineffective |  |  |  |  |  |  |  |  |  |  |  |  |  |  |
| COc1cc(N2CCC(O)CC2)ccc1Nc1cc(Nc2ccccc2S(=O)(=O)C(C)C)c2cc[nH]c2n1 [Mps1-IN-1] |  | dose-dependent reduction |  |  |  | roughly 40% | severe loss of cell viability and clonal survival | 5 to 10 µM | 48 h | little-to-no apoptosis-associated PARP cleavage | does not exhibit activity against Aurora B | no detectable additional cytotoxicity | ≤ 1 h | dose-dependent accumulation of 4c pHistone H3 negative cells | dropped with increasing concentration | little-to-no apoptosis-associated PARP cleavage | no significant difference | 4 fold | no effect |
